Experimental findings from ChEMBL document CHEMBL4351015, “Design, synthesis and biological evaluation of 3-(imidazo[1,2-a]pyrazin-3-ylethynyl)-2-methylbenzamides as potent and selective pan-tropomyosin receptor kinase (TRK) inhibitors” (Eur J Med Chem, 2019) are described below.

Activity calls are given as the source filed them. The rule behind the calls is not given here.

Data set [1] has as its target Tyrosine-protein kinase ABL1 (Homo sapiens, UniProt P00519). The data set can be described thus: Inhibition of recombinant full length human His-tagged ABL1 expressed in baculovirus infected insect cells using tyr 02 as substrate incubated for 2 hr by Z'-Lyte assay.
The target in data set [2] is High affinity nerve growth factor receptor (Homo sapiens, UniProt P04629). The data set can be described thus: Inhibition of recombinant human His-tagged TrkA catalytic domain (441 to 796 residues) expressed in baculovirus expression system using tyr 01 as substrate incubated for 1 hr by Z'-Lyte assay.
High affinity nerve growth factor receptor, sequence (P04629 whole entry, the tested form may be a part): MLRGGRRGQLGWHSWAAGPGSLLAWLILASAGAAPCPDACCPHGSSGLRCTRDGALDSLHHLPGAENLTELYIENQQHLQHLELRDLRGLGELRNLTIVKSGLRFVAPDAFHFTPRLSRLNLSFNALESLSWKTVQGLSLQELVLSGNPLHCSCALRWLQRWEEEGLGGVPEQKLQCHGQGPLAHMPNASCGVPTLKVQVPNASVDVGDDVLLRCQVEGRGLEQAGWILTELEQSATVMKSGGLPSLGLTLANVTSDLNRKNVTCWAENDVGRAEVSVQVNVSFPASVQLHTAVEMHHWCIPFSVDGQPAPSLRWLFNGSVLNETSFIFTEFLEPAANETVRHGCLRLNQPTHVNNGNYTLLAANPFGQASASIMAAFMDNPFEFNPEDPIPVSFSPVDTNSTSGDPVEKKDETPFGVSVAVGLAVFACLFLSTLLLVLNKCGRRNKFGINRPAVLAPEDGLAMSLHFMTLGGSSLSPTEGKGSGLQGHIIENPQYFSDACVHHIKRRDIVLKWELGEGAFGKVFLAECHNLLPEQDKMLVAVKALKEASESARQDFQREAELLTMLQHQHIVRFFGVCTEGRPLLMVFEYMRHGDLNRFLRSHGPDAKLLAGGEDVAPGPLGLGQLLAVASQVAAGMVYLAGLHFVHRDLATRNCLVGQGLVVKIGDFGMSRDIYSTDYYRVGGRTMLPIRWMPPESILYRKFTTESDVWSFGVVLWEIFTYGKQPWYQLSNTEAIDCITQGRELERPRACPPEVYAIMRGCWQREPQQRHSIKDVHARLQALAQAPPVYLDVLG
Data set [3] addresses BDNF/NT-3 growth factors receptor (Homo sapiens, UniProt Q16620). The data set is described as follows: Inhibition of recombinant human His-tagged TrkB catalytic domain (526 to 838 residues) expressed in baculovirus expression system using tyr 01 as substrate incubated for 1 hr by Z'-Lyte assay.
Data set [4] deals with NT-3 growth factor receptor (Homo sapiens, UniProt Q16288). The data set can be described thus: Inhibition of recombinant human His-tagged TrkC cytoplasmic domain (510 to 825 residues) expressed in baculovirus using tyr 01 as substrate incubated for 1 hr by Z'-Lyte assay.
NT-3 growth factor receptor, sequence (Q16288 whole entry, the tested form may be a part): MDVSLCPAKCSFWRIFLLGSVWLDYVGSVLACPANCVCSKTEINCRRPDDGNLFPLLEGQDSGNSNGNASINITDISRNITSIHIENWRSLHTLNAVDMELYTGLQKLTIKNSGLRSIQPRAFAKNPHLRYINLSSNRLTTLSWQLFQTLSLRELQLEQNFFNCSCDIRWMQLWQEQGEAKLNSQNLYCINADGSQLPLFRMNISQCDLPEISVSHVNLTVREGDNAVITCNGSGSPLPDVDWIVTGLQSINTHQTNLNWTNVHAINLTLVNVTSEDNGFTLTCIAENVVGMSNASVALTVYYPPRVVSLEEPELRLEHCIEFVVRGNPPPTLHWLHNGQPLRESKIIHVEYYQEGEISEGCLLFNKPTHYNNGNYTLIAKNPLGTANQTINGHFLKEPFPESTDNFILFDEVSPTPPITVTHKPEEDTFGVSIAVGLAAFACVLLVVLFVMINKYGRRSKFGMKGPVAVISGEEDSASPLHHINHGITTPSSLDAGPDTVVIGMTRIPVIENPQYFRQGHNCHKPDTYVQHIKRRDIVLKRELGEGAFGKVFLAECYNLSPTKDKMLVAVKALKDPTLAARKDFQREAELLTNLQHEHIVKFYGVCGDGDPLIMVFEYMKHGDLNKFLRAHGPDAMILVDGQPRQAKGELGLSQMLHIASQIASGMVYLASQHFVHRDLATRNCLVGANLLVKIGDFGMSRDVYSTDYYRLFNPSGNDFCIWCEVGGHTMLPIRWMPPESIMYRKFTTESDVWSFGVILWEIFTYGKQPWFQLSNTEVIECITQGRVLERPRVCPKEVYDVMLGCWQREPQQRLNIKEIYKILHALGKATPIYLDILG
The subject of data set [5] is SH-SY5Y. The data set is described as follows: Neurotoxicity in human SH-SY5Y cells assessed as reduction in cell viability incubated for 72 hrs by CCK8 assay. In kind it is toxicity, cell-based.
The subject of data set [6] is SH-SY5Y. The data set can be described thus: Antiproliferative activity against human SH-SY5Y cells transfected with TrkB (unknown origin) assessed as reduction in cell viability incubated for 72 hrs by CCK8 assay. It counts as functional, cell-based. A digest of the protocol: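 SH-SY5Y-TrkB cells (SH-SY5Y stably transfected with pRP-TrkB, kept under 0.5 µg/ml puromycin in 1:1 MEM/F-12 with 10% FBS) seeded at 1500-3000/well, left overnight. Compounds 0.000457–3 µM were then added with or without BDNF 10 ng/ml for 72 h. Read-out by CCK8. IC50 came from concentration-response curve fitting, reported as mean ± SD from at least three independent experiments.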

Tyrosine-protein kinase ABL1, sequence (P00519 whole entry, the tested form may be a part): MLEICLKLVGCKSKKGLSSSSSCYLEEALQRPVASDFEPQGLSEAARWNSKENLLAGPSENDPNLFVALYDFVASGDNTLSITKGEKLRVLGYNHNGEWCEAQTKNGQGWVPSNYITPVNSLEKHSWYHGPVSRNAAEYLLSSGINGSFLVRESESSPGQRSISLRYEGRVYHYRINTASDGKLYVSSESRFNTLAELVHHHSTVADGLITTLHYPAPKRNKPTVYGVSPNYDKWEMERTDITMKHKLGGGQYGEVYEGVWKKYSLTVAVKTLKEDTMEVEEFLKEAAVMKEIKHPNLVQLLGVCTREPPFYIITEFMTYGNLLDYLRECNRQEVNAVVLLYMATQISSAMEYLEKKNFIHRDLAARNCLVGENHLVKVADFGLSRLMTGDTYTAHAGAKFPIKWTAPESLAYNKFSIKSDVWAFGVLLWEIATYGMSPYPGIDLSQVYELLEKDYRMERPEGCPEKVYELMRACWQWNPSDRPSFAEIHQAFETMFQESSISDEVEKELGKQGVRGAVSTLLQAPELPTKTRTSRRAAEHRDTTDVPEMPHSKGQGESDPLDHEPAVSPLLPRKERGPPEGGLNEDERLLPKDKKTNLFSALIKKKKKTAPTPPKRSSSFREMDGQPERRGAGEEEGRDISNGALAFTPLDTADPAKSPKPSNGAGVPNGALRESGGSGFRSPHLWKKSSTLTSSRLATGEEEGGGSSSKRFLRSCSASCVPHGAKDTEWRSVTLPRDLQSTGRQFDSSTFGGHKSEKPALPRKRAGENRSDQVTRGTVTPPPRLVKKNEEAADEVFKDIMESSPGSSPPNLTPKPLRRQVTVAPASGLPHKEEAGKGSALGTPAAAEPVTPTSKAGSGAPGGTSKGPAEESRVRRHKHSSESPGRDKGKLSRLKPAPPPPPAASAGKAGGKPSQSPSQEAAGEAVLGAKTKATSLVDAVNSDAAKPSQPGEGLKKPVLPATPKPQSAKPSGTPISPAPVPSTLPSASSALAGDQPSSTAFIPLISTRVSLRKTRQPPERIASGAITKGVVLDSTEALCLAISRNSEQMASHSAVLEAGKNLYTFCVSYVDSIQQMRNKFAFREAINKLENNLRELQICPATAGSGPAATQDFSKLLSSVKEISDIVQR
BDNF/NT-3 growth factors receptor, sequence (Q16620 whole entry, the tested form may be a part): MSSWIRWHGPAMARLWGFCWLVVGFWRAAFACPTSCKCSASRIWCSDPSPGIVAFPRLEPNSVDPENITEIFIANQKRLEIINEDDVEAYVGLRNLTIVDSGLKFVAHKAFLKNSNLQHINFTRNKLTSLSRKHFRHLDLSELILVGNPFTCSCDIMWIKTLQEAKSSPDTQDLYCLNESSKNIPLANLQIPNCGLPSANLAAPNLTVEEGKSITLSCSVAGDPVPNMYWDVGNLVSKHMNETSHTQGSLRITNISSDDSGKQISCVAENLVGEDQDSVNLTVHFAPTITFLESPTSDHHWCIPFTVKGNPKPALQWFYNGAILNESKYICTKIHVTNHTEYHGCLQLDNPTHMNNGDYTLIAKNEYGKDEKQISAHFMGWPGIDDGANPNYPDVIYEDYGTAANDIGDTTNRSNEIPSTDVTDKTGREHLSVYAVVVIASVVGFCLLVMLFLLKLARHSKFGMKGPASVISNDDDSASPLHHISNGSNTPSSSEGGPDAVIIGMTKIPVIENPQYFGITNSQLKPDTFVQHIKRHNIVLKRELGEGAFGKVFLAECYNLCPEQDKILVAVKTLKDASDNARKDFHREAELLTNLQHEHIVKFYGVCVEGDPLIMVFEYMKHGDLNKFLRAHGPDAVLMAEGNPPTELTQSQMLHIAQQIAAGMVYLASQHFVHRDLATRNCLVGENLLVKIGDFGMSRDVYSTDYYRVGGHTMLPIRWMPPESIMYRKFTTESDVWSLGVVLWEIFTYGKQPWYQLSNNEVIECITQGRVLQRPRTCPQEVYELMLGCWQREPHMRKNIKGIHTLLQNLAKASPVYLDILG

As to `Cc1cc(CN2CCN(C)CC2)cc(NC(=O)c2cccc(C#Cc3cnc4cnc(-c5ccc(N)cc5)cn34)c2C)c1`, the half-inhibitory concentration (IC50) – broadly, the point on the concentration scale where inhibition reaches its midpoint – in data set [1] is more than 1000 nM; in data set [2], 17.4 nM; in data set [3], 41.3 nM.

On to `CCc1cc(CN2CCN(C)CC2)cc(NC(=O)c2cccc(C#Cc3cnc4cnc(-c5ccc(N)cc5)cn34)c2C)c1`, for which the 50% inhibitory concentration (IC50) is more than 1000 nM in data set [1], 3.56 nM in data set [2] and 9.3 nM in data set [3].

On to `Cc1cc(C#Cc2cnc3cnccn23)cc(C(=O)Nc2cc(CN3CCN(C)CC3)cc(C(F)(F)F)c2)c1`, for which the concentration for half-maximal inhibition (IC50) turned out to be 449 nM in data set [1], 132 nM in data set [2] and 178 nM in data set [3].

Turning to `Cc1ccc(C(=O)Nc2cc(CN3CCN(C)CC3)cc(C(F)(F)F)c2)cc1C#Cc1cnc2cnccn12`, the IC50 worked out at 8.24 nM in data set [2] and 9.37 nM in data set [3].

`Cc1c(C#Cc2cnc3cnc(-c4ccc(N)cc4)cn23)cccc1C(=O)Nc1cc(CN2CCN(C)CC2)cc(C(C)(C)C)c1`: the IC50 was more than 1000 nM in data set [1], 6.4 nM in data set [2] and 15.6 nM in data set [3].

`Cc1ccc(C#Cc2cnc3cnccn23)cc1C(=O)Nc1cc(CN2CCN(C)CC2)cc(C(F)(F)F)c1`: the IC50 in data set [1], in data set [2] and in data set [3] was more than 1000 nM throughout.

`CCCc1c(C#Cc2cnc3cnccn23)cccc1C(=O)Nc1cc(CN2CCN(C)CC2)cc(C(F)(F)F)c1`: the IC50 in data set [1], in data set [2], in data set [3] and in data set [4] was more than 1000 nM in each case.

For `CN1CCN(Cc2cc(NC(=O)c3cccc(C#Cc4cnc5cnccn45)c3)cc(C(F)(F)F)c2)CC1`, the IC50 in data set [1] was 33.3 nM; in data set [2], 41.6 nM; in data set [3] it was 43.9 nM.

`CN1CCN(Cc2cc(NC(=O)c3cccc(C#Cc4cnc5cnccn45)c3Cl)cc(C(F)(F)F)c2)CC1`: the values for the IC50 in data set [1], in data set [2] and in data set [3] were more than 1000 nM, 227 nM and 254 nM, respectively.

`Cc1c(C#Cc2cnc3cnc(-c4ccncc4)cn23)cccc1C(=O)Nc1cc(CN2CCN(C)CC2)cc(C(F)(F)F)c1`: the figures for the IC50 in data set [1], in data set [2] and in data set [3] were more than 1000 nM, 28.8 nM and 43.5 nM, respectively.

`Cc1c(C#Cc2cnc3cnccn23)cccc1C(=O)Nc1cc(CN2CCN(C)CC2)cc(C(F)(F)F)c1`: the IC50 in data set [1] is more than 1000 nM; in data set [2], 39.8 nM; in data set [3], 38.3 nM.

With `Cc1c(C#Cc2cnc3cnc(-c4ccccc4)cn23)cccc1C(=O)Nc1cc(CN2CCN(C)CC2)cc(C(F)(F)F)c1`, the IC50 is more than 1000 nM in data set [1], 29.2 nM in data set [2] and 22.7 nM in data set [3].

`O=C(Nc1cnn2ccc(N3CCC[C@@H]3c3cc(F)ccc3F)nc12)N1CC[C@H](O)C1` [LAROTRECTINIB]: the IC50 in data set [1] is more than 1000 nM. In the data set on SH-SY5Y [5], the Activity entry was “Non-Toxic”. For the same compound, the result with SH-SY5Y [6] was Active.

As to `COc1c(C#Cc2cnc3cnccn23)cccc1C(=O)Nc1cc(CN2CCN(C)CC2)cc(C(F)(F)F)c1`, the concentration for half-maximal inhibition (IC50) in data set [1], in data set [2] and in data set [3] was more than 1000 nM each time.

Turning to `Cc1c(C#Cc2cnc3cnc(-c4ccc(N)cc4)cn23)cccc1C(=O)Nc1cc(CN2CCN(C)CC2)cc(C(F)(F)F)c1`, the IC50 was more than 1000 nM in data set [1], 7.75 nM in data set [2] and 13.1 nM in data set [3].

With `CC(C)c1c(C#Cc2cnc3cnccn23)cccc1C(=O)Nc1cc(CN2CCN(C)CC2)cc(C(F)(F)F)c1`, the IC50 in data set [1], in data set [2], in data set [3] and in data set [4] was more than 1000 nM each time.

In the case of `CCc1c(C#Cc2cnc3cnccn23)cccc1C(=O)Nc1cc(CN2CCN(C)CC2)cc(C(F)(F)F)c1`, the results for the IC50 in data set [1], in data set [2] and in data set [3] were more than 1000 nM, 186 nM and 315 nM, respectively.

As for `Cc1c(C#Cc2cnc3cnc(-c4ccc(N)cc4)cn23)cccc1C(=O)Nc1cc(CN2CCN(C)CC2)cc(-c2ccccc2)c1`, the IC50 is more than 1000 nM in data set [1], 7.34 nM in data set [2] and 24.2 nM in data set [3].
